Most compounds without a hit are left out; they make up all but 5.7% or so of the library.
Mdm2-MdmX inh: disrupts the human Mdm2-MdmX interaction | inhibition, % at 8 µM | O15151+Q00987 | AID 485346 | SaOS-2 split-luciferase Mdm2/MdmX complementation, luminescence | 330,000 tested, 3% active;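 active = inhibition of at least 50% at 8 µM in the primary screen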
Target sequence (O15151 whole entry, looked up): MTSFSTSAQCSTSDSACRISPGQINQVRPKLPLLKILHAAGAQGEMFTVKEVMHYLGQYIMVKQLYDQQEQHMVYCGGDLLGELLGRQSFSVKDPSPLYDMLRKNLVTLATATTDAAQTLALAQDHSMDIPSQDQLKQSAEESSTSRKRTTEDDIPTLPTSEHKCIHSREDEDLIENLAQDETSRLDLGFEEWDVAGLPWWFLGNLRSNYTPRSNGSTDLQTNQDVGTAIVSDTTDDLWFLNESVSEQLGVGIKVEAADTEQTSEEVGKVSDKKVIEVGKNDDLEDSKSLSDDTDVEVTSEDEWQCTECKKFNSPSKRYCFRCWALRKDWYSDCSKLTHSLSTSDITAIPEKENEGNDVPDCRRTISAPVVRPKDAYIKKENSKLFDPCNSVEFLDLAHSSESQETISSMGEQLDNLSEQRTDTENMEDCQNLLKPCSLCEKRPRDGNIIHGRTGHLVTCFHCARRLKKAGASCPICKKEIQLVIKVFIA
Target sequence (Q00987 whole entry, looked up): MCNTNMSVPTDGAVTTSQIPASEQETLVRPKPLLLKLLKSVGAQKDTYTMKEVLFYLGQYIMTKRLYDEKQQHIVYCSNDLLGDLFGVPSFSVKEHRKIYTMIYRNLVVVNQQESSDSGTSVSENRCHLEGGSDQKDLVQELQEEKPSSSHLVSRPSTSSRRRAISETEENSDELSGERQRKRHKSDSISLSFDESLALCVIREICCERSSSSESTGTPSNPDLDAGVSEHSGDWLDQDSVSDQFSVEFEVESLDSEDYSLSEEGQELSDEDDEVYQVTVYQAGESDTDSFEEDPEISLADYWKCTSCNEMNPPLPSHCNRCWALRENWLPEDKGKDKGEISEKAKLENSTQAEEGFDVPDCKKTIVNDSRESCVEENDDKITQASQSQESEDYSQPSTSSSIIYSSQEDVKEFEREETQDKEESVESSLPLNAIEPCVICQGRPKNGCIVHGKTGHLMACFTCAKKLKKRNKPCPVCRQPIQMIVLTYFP
Calb FLC: affects C. albicans growth with fluconazole; growth inhibition, % (concentration not given with the values); C. albicans CaCi-2 (fluconazole-resistant clinical isolate) + fluconazole, Alamar Blue growth, 48 h; AID 1979; 300,000 tested, 0.57% active;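 active = growth inhibition above about 58% in most replicates, limit read from the data, passing the limit was not always enough; inconclusive = exactly half the replicates above a set limit; inactive = most replicates below a set limit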;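 note: all wells also contain fluconazole at 8 µg/ml as a sub-toxic cotreatment; 0% = median of DMSO wells and 100% = median of geldanamycin control wells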
SKKanGAS inh: inhibitors of SKKanGAS S. pyogenes growth in kanamycin (SK-promoter or general growth effect). BacTiter-Glo, 6 h. inhibition, % at 7.5 µM. 300,000 tested, 1.3% active. AID 1662;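 active = mean replicate score, as percent of positive control median, at least 50; inconclusive = mean below 50 but one replicate at or above 50; inactive = mean and every replicate below 50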;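 note: strain carries kanamycin resistance gene driven by streptokinase promoter and grows in 40 µg/ml kanamycin; loss of luminescence reflects streptokinase promoter inhibition or plain growth inhibition; 0% = median of DMSO wells and 100% = positive control at its reference dose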
T cruzi inh: blocks replication of Trypanosoma cruzi | inhibition, % (no concentration beside the values) | T. cruzi beta-gal in NIH3T3, luminescence, 90 h | 300,000 tested, 1.4% active | AID 1885;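 active = mean inhibition across valid replicates above about 55%, limit read from the data; inconclusive = mean below that limit but half or more replicates reach it; inactive = mean below it, under half of replicates reach it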;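 note: signal also drops with host cell toxicity which is not excluded here; 0% = plate median of DMSO wells and 100% = zero luminescence signal; higher percent means less beta-gal luminescence so fewer parasites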
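System: mouse NIH/3T3 fibroblasts infected with β-gal-expressing T. cruzi Tulahuen C4 / Input: NIH/3T3 cells, 5,000 per well / Buffer or medium: Low-serum DMEM with 2% FBS / Probe or stimulus: 5000 reporter trypomastigotes per well / Schedule: ≥90 h infection period, 3 h prior cell attachment / Measured by: GalScreen luminescence, 60 min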
Beta apoptosis: blocks beta cell apoptosis; INS-1E cytokine-induced death, ATP luminescence, 48 h; percent of positive-control rescue, neutral wells zero; protection from apoptosis, % (concentration not given with the values); 300,000 tested, 0.8% active; AID 435005;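 active = Every replicate reaches about 75%, or at least half do and their mean reaches it too, limit read from the data; inconclusive = At least half of replicates reach the limit but their mean does not; inactive = Under half of replicates reach the limit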;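 note: 0% = cytokine-treated negative control wells and 100% = positive control rescue; higher means more ATP so stronger rescue from cytokine killing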
CSC inhib: cancer stem cell inhibition; 300,000 tested, 1.1% active; inhibition, % at 7.5 µM; AID 2717; cancer stem cell-like cells viability, luminescence; in the data active = inhibition above about 75%; inconclusive = no clear call, values can overlap the other calls; tested in HMLE shEcad cells
Mdm2-MdmX conf: confirmation of human Mdm2/MdmX interaction inhibitors; Mdm2-MdmX binding, luminescent assay; shares compounds with Mdm2-MdmX inh; 10,000 tested, 55% active; inhibition, % at 8 µM; in the data active = inhibition above about 40%
Full FLuc ctr: inhibits full-length luciferase, flagging false Mdm2/MdmX hits. shares compounds with Mdm2-MdmX inh. SaOS-2 full-length luciferase counterscreen, luminescence. inhibition, % at 8 µM. 6,200 tested, 77% active. AID 504607;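 active = mean inhibition at 8 µM reaching about 37%, which flags the compound as non-specific, limit read from the data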;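 note: p53-null SaOS-2 cells with luciferase driven by a doxycycline-inducible promoter; compound on cells about two nights before reading with doxycycline added after day one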
* hit, by the source's call; ? = inconclusive; · = no result shown.

SMILES | Mdm2-MdmX inh | Calb FLC | SKKanGAS inh | T cruzi inh | Beta apoptosis | CSC inhib | Mdm2-MdmX conf | others
CCc1ccccc1OCC(=O)Nc1nc(-c2cccnc2)cs1 | 66.9* | 2.4 | 101.6* | 77.9* | 1.6 | 39.6 | 68.7* | Full FLuc ctr=35.6
Cc1cccc(OCCNC(=O)c2ccc(Oc3ccc(C(F)(F)F)cc3[N+](=O)[O-])cc2)c1 | 50.3* | -2.8 | 7.7 | 39.5 | · | 19.7 | 25.9
CCc1nc(N2CCCCC2)c2oc3ccccc3c2n1 | -8.9 | 0.8 | 8.4 | 15.3 | -1.9 | 34.9 | ·
Cc1c(Cc2ccc3c(c2)OCO3)sc(NC(=O)c2ccc3ccccc3c2)c1C(N)=O | 80.5* | 8.9 | 5.0 | -10.0 | 27.3 | 29.7 | -11.3
Cc1ccc(S(=O)(=O)N(CC(=O)N2CCOCC2)c2ccc(C(C)C)cc2)cc1 | 2.0 | -3.7 | -7.7 | -9.1 | · | -4.5 | ·
COc1ccccc1N1CCN(C(=O)c2oc3ccc(Br)cc3c2C)CC1 | 56.9* | -2.2 | 17.8 | -0.2 | 3.2 | 56.9 | 57.9* | Full FLuc ctr=53.7*
Nc1ccccc1C(=O)NNC1=C(C(=O)C(F)(F)F)CCC1 | 53.2* | -20.8 | -1.9 | -10.2 | -12.7 | 18.6 | 49.4* | Full FLuc ctr=148.4*
O=C(NNC(=S)NC(=O)c1ccccc1[N+](=O)[O-])c1ccccc1[N+](=O)[O-] | 19.2 | 3.7 | -2.0 | -6.0 | · | · | ·
CC(=O)Oc1ccccc1C1=NN(C(=O)/C=C/c2ccccc2)C(c2ccccc2)C1 (stereo not given) | 51.0* | -6.7 | ? | 11.2 | 16.7 | 32.1 | 6.0
Cc1nc(-c2ccccc2)sc1C1(C)CC(c2cccc(F)c2)=NO1 (stereo not given) | -4.4 | -6.4 | 2.1 | -7.7 | 1.9 | -8.9 | ·
CC(=O)Nc1cccc(C(=O)/C=C/c2ccc(/C=C/C(=O)c3cccc(NC(C)=O)c3)cc2)c1 | 97.6* | -14.1 | 6.8 | -4.2 | 13.9 | 77.1* | 31.0
Cc1cc(C)n(-c2nc(NC(C)C)nc(NC(C)C)n2)n1 | 30.6 | -20.5 | 2.7 | 22.9 | 17.9 | -14.7 | ·
C=C[C@H](CC(C)C)N(Cc1ccccc1)S(=O)(=O)N(Cc1ccccc1)[C@@H](C=C)CC(C)C | 83.5* | · | · | · | 83.7* | 15.9 | 20.9
O=C(O)c1ccc(N/N=C/c2cn(Cc3ccc(F)cc3)c3ccccc23)cc1 | 2.9 | -10.4 | 29.0 | -3.4 | -7.4 | 4.5 | ·
NNc1ccc(Cl)c(C(=O)O)c1 | 14.5 | 0.7 | 10.8 | 22.9 | -4.1 | -12.9 | ·
COc1ccc(Cl)cc1C(=O)OCC(=O)c1ccc[nH]1 | -8.4 | · | · | · | -0.5 | · | ·
CCCCn1nc(C(=O)N(CC(C)C)c2c(N)n(CCCC)c(=O)[nH]c2=O)c2ccccc2c1=O | 17.0 | · | · | · | · | · | ·
Cc1cc(C)cc(C(=O)NCC(=O)OCC(=O)NCc2ccco2)c1 | 9.6 | -5.7 | 0.7 | -6.5 | -3.1 | -4.1 | ·
Cc1cc(C)nc(NC(N)=NCCc2c[nH]c3ccccc23)n1 | 72.3* | 11.2 | ? | 43.7 | -2.6 | -2.5 | 51.9* | Full FLuc ctr=54.4*
CCCCCC(=O)N[C@@H](c1ccccc1)[C@@H](O)C(=O)O[C@H]1C[C@@]2(O)[C@@H](OC(=O)c3ccccc3)C3[C@](C)(C(=O)[C@H](OC(C)=O)C(=C1C)C2(C)C)[C@@H](O)C[C@H]1OC[C@@]31OC(C)=O (stereo not given in full) | 72.0* | 0.6 | 4.4 | 49.9 | 15.3 | 55.5 | 74.3* | Full FLuc ctr=43.4*
O=C(CSc1ncnc2c1nnn2Cc1ccc(F)cc1)NCC1CCCO1 (stereo not given) | 10.7 | 0.6 | -2.3 | -14.8 | -3.3 | 3.2 | ·
Cc1cc(CN(C)C(=O)c2ccc3nc(Cc4ccccc4F)oc3c2)on1 | -43.5 | 0.9 | 3.8 | 8.7 | 4.2 | 21.9 | ·
CCN1CCN(Cc2ccc(NC(=O)c3cc(NC(=O)c4cncc(-c5cccs5)c4)cc(OC)c3)cc2C(F)(F)F)CC1 | 97.3* | 15.5 | 6.1 | 27.1 | 6.7 | 123.8* | 27.8 | Full FLuc ctr=58.5*
CC(=O)c1cccc(NC(=O)c2ccc(NC(=O)CC3SC(N4CCCCC4)=NC3=O)cc2)c1 (stereo not given) | 29.8 | 1.8 | 3.9 | -12.9 | 1.7 | -5.8 | ·
C=CCNC(=O)C1CC1(c1cccc(C)c1)c1cccc(C)c1 (stereo not given) | 13.8 | 5.5 | 1.7 | 3.7 | · | -6.5 | ·

From PubChem
